Laboratory results as given in ChEMBL document CHEMBL1921669, “In vivo PET imaging of histone deacetylases by 18F-suberoylanilide hydroxamic acid (18F-SAHA)” (J Med Chem, 2011).
pIC50: −log10 of the molar value.

Assays:
[1] = molecular target: T1, Protein deacetylase HDAC6 (Homo sapiens, UniProt Q9UBN7); assay: Inhibition of human recombinant full-length HDAC6 using fluorophore conjugated substrate by fluorescence assay
T1 sequence (Q9UBN7 whole entry): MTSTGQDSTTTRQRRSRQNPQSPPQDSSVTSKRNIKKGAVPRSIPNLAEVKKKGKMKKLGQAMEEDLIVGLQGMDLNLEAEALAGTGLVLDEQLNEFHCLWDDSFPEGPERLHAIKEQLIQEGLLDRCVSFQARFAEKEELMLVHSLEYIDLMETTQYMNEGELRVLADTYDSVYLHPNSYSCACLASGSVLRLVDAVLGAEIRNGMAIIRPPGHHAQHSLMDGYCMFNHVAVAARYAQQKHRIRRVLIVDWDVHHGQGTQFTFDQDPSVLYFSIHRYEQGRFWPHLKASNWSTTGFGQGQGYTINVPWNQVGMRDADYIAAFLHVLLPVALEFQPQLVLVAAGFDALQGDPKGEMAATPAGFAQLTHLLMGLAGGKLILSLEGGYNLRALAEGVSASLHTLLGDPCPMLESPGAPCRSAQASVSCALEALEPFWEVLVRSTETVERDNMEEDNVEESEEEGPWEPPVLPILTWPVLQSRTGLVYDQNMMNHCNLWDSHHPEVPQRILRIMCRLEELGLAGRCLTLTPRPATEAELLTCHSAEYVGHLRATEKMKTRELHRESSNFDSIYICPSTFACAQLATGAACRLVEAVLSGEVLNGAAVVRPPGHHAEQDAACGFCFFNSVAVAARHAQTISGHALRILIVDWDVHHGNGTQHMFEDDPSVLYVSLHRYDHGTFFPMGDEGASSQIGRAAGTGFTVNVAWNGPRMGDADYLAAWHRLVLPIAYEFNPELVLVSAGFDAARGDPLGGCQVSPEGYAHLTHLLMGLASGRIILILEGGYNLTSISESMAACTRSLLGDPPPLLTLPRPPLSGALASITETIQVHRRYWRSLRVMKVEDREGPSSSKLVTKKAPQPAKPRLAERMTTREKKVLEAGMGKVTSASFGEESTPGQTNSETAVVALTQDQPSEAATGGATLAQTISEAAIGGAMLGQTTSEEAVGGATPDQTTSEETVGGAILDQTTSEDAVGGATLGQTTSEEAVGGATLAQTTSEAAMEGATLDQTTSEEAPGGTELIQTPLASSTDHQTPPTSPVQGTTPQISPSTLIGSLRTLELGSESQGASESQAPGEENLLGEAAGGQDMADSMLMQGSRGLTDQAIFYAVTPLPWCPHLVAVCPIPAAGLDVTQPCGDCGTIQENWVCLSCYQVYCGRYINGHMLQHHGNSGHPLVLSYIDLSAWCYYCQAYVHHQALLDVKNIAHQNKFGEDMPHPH

Histone deacetylase 3 = Histone deacetylase 3 (Homo sapiens, UniProt O15379); assay: Inhibition of human recombinant full-length HDAC3 using fluorophore conjugated substrate by fluorescence assay
Histone deacetylase 2 = Histone deacetylase 2 (Homo sapiens, UniProt Q92769); assay: Inhibition of human recombinant full-length HDAC2 using fluorophore conjugated substrate by fluorescence assay
Histone deacetylase 1 = Histone deacetylase 1 (Homo sapiens, UniProt Q13547); assay: Inhibition of human recombinant full-length HDAC1 using fluorophore conjugated substrate by fluorescence assay
Mus musculus [2] = assay: Biodistribution in C57BL/6 mouse thymus at 241 +/- 18 uCi, iv; format: ADME, organism-based; conditions: in vivo
In short: (§1)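 Six C57BL/6 mice got the 18F tracer by tail-vein iv injection. Groups were sacrificed at 1 h (n = 3) and 3 h (n = 3) after dosing. Tissues were excised and weighed, and 18F activity was counted by gamma counter. Values are expressed as % injected dose per gram of tissue.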

Mus musculus [3] = assay: Biodistribution in human A2780 cells xenografted Nu/Nu mouse tumor at 2 mg in 100 uL of 60% PEG400 40% water, ip by PET-CT analysis; format: ADME, organism-based, Neoplasm; conditions: in vivo, TDE = time-dependent effect
In short: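 Nu/Nu mice (n = 5) carried subcutaneous A2780 human ovarian cancer implants (10⁶ cells in Matrigel per flank) and were imaged 10 days later under isoflurane 1.5%. The 18F tracer was scanned by PET-CT (about 80 min acquisition) before and after competition. […] Read-out was the tumor/muscle ratio.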

Brain = assay: Biodistribution in C57BL/6 mouse brain at 241 +/- 18 uCi, iv; format: ADME, organism-based; conditions: in vivo; in short: as §1
Blood = assay: Biodistribution in C57BL/6 mouse blood at 241 +/- 18 uCi, iv; format: ADME, organism-based; conditions: in vivo; in short: as §1
Mus musculus [4] = assay: Biodistribution in C57BL/6 mouse whole blood at 243 +/- 25 uCi, iv using 10% DMSO, 90% water formulation; format: ADME, organism-based; conditions: in vivo
In short: (§2)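 The 18F tracer was given to C57BL/6 mice by tail-vein iv bolus, n = 3 per vehicle. Vehicles were 60% PEG400 in water, 10% DMSO in water, or 20% DMAC:Solutol (1:1) in saline. Serial retro-orbital blood was drawn into tared capillary tubes, weighed and gamma-counted to give the blood time-activity curve.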

Liver = assay: Biodistribution in C57BL/6 mouse liver at 241 +/- 18 uCi, iv; format: ADME, organism-based; conditions: in vivo; in short: as §1
[5] = Initial half life in iv dosed mouse plasma; format: ADME, organism-based; conditions: read-out: alphat1/2
Mus musculus [6] = assay: Biodistribution in C57BL/6 mouse whole blood at 243 +/- 25 uCi, iv using 60% PEG400, 40% water formulation; format: ADME, organism-based; conditions: in vivo; in short: as §2
Nucleic Acid [7] = assay: Ratio of drug uptake in tumor to muscle in human A2780 cells xenografted Nu/Nu mouse at 2 mg in 100 uL of 60% PEG400 40% water, ip after 3 hrs by PET-CT analysis; format: ADME, organism-based; conditions: in vivo
In short: (§3)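 Nu/Nu mice (n = 5) bearing subcutaneous flank A2780 human ovarian cancer xenografts (10⁶ cells in Matrigel per flank), imaged 10 days after implantation. ¹⁸F-labelled tracer PET-CT under isoflurane anaesthesia (1.5%, O₂ 2 L/min), each acquisition ~80 min. […] Read-out: tumor/muscle uptake ratio.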

Nucleic Acid [8] = assay: Ratio of drug uptake in tumor to muscle in human A2780 cells xenografted Nu/Nu mouse at 2 mg in 100 uL of 60% PEG400 40% water, ip administered as 2 dose every 24 hrs interval measured after 3 hrs of post last dose by PET-CT analysis; format: ADME, organism-based; conditions: in vivo; in short: as §3
Heart = assay: Biodistribution in C57BL/6 mouse heart at 241 +/- 18 uCi, iv; format: ADME, organism-based; conditions: in vivo; in short: as §1
Mus musculus [9] = assay: Biodistribution in C57BL/6 mouse whole blood at 243 +/- 25 uCi, iv using […] dimethylacetamide, 10% Solutol HS15, 80% PBS formulation; format: ADME, organism-based; conditions: in vivo; in short: as §2
Kidney = assay: Biodistribution in C57BL/6 mouse kidney at 241 +/- 18 uCi, iv; format: ADME, organism-based; conditions: in vivo; in short: as §1

Sequence of Histone deacetylase 2 (Q92769 whole entry): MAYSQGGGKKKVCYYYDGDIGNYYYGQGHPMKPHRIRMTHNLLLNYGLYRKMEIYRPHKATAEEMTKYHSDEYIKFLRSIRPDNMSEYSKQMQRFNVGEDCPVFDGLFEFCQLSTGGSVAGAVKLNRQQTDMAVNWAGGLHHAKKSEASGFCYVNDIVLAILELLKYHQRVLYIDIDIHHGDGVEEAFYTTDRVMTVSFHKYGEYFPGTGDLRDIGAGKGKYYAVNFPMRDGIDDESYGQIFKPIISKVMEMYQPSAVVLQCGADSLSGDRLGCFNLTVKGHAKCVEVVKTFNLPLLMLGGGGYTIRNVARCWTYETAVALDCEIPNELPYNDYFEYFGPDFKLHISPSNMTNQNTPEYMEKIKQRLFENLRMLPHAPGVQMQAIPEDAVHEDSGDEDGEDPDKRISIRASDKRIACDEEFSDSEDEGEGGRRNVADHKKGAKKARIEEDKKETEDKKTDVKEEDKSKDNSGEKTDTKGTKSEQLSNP
Sequence of Histone deacetylase 3 (O15379 whole entry): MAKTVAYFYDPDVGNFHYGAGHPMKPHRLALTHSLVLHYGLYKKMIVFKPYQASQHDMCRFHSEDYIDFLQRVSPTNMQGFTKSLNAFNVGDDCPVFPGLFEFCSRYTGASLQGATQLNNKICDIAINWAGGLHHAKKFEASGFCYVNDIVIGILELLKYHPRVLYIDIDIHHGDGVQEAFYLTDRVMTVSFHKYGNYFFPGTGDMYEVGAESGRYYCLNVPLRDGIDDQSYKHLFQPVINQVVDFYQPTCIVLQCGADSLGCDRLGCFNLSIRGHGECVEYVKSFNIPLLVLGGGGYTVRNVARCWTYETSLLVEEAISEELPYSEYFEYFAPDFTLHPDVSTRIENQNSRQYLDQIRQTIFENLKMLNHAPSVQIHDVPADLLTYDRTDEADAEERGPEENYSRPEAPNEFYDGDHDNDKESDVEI
Sequence of Histone deacetylase 1 (Q13547 whole entry): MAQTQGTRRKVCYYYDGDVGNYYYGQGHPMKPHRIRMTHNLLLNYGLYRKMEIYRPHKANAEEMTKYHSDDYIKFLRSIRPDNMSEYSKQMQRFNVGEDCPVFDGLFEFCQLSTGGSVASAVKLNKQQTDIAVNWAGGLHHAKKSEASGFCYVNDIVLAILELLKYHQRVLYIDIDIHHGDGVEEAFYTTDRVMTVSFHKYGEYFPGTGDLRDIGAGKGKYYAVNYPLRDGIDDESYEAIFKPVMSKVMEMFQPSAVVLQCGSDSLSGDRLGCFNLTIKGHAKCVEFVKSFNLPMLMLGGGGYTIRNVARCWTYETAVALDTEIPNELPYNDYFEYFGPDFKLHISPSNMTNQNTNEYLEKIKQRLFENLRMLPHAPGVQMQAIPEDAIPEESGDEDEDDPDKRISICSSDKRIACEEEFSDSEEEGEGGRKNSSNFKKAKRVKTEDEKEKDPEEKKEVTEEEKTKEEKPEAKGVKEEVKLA

| SMILES | pIC50 [1] | pIC50 (Histone deacetylase 3) | pIC50 (Histone deacetylase 2) | pIC50 (Histone deacetylase 1) | Drug uptake (Mus musculus [2]) | Drug uptake (Mus musculus [3]) | Drug uptake (Brain) | Drug uptake (Blood) | Drug uptake (Mus musculus [4]) | Drug uptake (Liver) | half-life [5] | Drug uptake (Mus musculus [6]) | Ratio (Nucleic Acid [7]) | Ratio (Nucleic Acid [8]) | Drug uptake (Heart) | Drug uptake (Mus musculus [9]) | Drug uptake (Kidney) |
| --- | --- | --- | --- | --- | --- | --- | --- | --- | --- | --- | --- | --- | --- | --- | --- | --- | --- |
| O=C(CCCCCCC(=O)Nc1ccc([19F])cc1)NO | 7.30 | 7.62 | 7.90 | 8.05 | – | – | – | – | – | – | – | – | – | – | – | – | – |
| O=C(CCCCCCC(=O)Nc1ccc([18F])cc1)NO | – | – | – | – | Active | tde | Active | Active | 3 % ID/g | Active | < 1 min | < 1 % ID/g | 1.7 | 1.3 | Active | 6 % ID/g | Active |
